Series [1] is described as follows: Aqueous solubility of the compound at pH at 7.4 by HPLC analysis. In kind it is physicochemical. The settings on record: buffer, pH 7.4. The gist of the method:
(§1)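 Aqueous solubility read by HPLC in buffer at pH 2.0, 7.0 or 7.4.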

Series [2] concerns Human immunodeficiency virus 1. Put plainly: Antiviral activity against wild type HIV1 3B infected in human MT4 cells assessed as reduction in virus-induced cytopathic effect after 5 days by MTT assay. Type of series: functional, organism-based. The settings on record: Human immunodeficiency virus 1, 3B, MT4, 120 h. In general terms: Damage to the host cells serves as the signal in cytopathic effect assays.

The test system of series [3] is Human immunodeficiency virus 1. Briefly: Antiviral activity against HIV1 RES056 infected in human MT4 cells assessed as reduction in virus-induced cytopathic effect after 5 days by MTT assay. In kind it is functional, organism-based. Conditions: Human immunodeficiency virus 1, RES056, MT4, 120 h.
A further series deals with MT4. Put plainly: (§2) Cytotoxicity against human MT4 cells after 5 days by MTT assay. The settings on record: mt4, 120 h. Type of series: cell-based.
Series [4] can be described thus: Selectivity ratio of CC50 for human MT4 cells to EC50 for HIV1 3B infected in human MT4 cells. Type of series: toxicity, cell-based. The settings on record: read-out: Ratio CC50/EC50.
The nature of series [5]: Selectivity ratio of CC50 for human MT4 cells to EC50 for HIV1 RES056 infected in human MT4 cells. Type of series: toxicity, cell-based. Conditions: read-out: Ratio CC50/EC50.
The subject of series [6] is Human immunodeficiency virus 1. Put plainly: Antiviral activity against HIV1 harboring reverse transcriptase L100I mutant infected in human MT4 cells assessed as reduction in virus-induced cytopathic effect after 5 days by MTT assay. Conditions: Human immunodeficiency virus 1, MT4, 120 h. Type of series: functional, organism-based.
Series [7] concerns Human immunodeficiency virus 1. Briefly: Antiviral activity against HIV1 harboring reverse transcriptase K103N mutant infected in human MT4 cells assessed as reduction in virus-induced cytopathic effect after 5 days by MTT assay. The settings on record: Human immunodeficiency virus 1, MT4, 120 h. Type of series: functional, organism-based.
The subject of series [8] is Human immunodeficiency virus 1. Briefly: Antiviral activity against HIV1 harboring reverse transcriptase Y181C mutant infected in human MT4 cells assessed as reduction in virus-induced cytopathic effect after 5 days by MTT assay. Conditions: Human immunodeficiency virus 1, MT4, 120 h. In kind it is functional, organism-based.
Series [9] relates to Human immunodeficiency virus 1. Put plainly: Antiviral activity against HIV1 harboring reverse transcriptase Y188L mutant infected in human MT4 cells assessed as reduction in virus-induced cytopathic effect after 5 days by MTT assay. Type of series: functional, organism-based. Conditions: Human immunodeficiency virus 1, MT4, 120 h.
Series [10] has as its system Human immunodeficiency virus 1. Put plainly: Antiviral activity against HIV1 harboring reverse transcriptase E138K mutant infected in human MT4 cells assessed as reduction in virus-induced cytopathic effect after 5 days by MTT assay. Type of series: functional, organism-based. The settings on record: Human immunodeficiency virus 1, MT4, 120 h.
Series [11] relates to Human immunodeficiency virus 1. Briefly: Antiviral activity against HIV1 harboring reverse transcriptase F227L/V106A double mutant infected in human MT4 cells assessed as reduction in virus-induced cytopathic effect after 5 days by MTT assay. In kind it is functional, organism-based. The settings on record: Human immunodeficiency virus 1, MT4, 120 h.
Series [12] can be described thus: Selectivity ratio of CC50 for human MT4 cells to EC50 for HIV1 harboring reverse transcriptase L100I mutant infected in human MT4 cells. Type of series: toxicity, cell-based. Conditions: read-out: Ratio CC50/EC50.
Series [13] is described as follows: Selectivity ratio of CC50 for human MT4 cells to EC50 for HIV1 harboring reverse transcriptase K103N mutant infected in human MT4 cells. Type of series: toxicity, cell-based. The settings on record: read-out: Ratio CC50/EC50.
The nature of series [14]: Selectivity ratio of CC50 for human MT4 cells to EC50 for HIV1 harboring reverse transcriptase Y181C mutant infected in human MT4 cells. In kind it is toxicity, cell-based. The settings on record: read-out: Ratio CC50/EC50.
Series [15] is described as follows: Selectivity ratio of CC50 for human MT4 cells to EC50 for HIV1 harboring reverse transcriptase Y188L mutant infected in human MT4 cells. In kind it is toxicity, cell-based. The settings on record: read-out: Ratio CC50/EC50.
The nature of series [16]: Selectivity ratio of CC50 for human MT4 cells to EC50 for HIV1 harboring reverse transcriptase E138K mutant infected in human MT4 cells. Conditions: read-out: Ratio CC50/EC50. In kind it is toxicity, cell-based.
Series [17] in a line: Selectivity ratio of CC50 for human MT4 cells to EC50 for HIV1 harboring reverse transcriptase F227L/V106A double mutant infected in human MT4 cells. In kind it is toxicity, cell-based. Conditions: read-out: Ratio CC50/EC50.
The test system of series [18] is Human immunodeficiency virus 1. Briefly: Resistance factor, ratio of EC50 for HIV1 harboring reverse transcriptase L100I mutant to EC50 for wild type HIV1. In kind it is functional. The gist of the method: (§3)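 The resistance factor is the EC50 against the mutant strain divided by the EC50 against wild-type HIV-1. Both were measured in MT-4 cells by MTT read-out of protection from virus-induced cytopathicity.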

The test system of series [19] is Human immunodeficiency virus 1. Briefly: Resistance factor, ratio of EC50 for HIV1 harboring reverse transcriptase K103N mutant to EC50 for wild type HIV1. In kind it is functional. The gist of the method: as §3
Series [20] relates to Human immunodeficiency virus 1. Put plainly: Resistance factor, ratio of EC50 for HIV1 harboring reverse transcriptase Y181C mutant to EC50 for wild type HIV1. In kind it is functional. In outline:
as §3

For series [21], the system named is Human immunodeficiency virus 1. Put plainly: Resistance factor, ratio of EC50 for HIV1 harboring reverse transcriptase Y188L mutant to EC50 for wild type HIV1. Type of series: functional. The gist of the method: as §3
The test system of series [22] is Human immunodeficiency virus 1. Briefly: Resistance factor, ratio of EC50 for HIV1 harboring reverse transcriptase E138K mutant to EC50 for wild type HIV1. Type of series: functional. The gist of the method: as §3
The subject of series [23] is Human immunodeficiency virus 1. Put plainly: Resistance factor, ratio of EC50 for HIV1 harboring reverse transcriptase F227L/V106A double mutant to EC50 for wild type HIV1. Type of series: functional. The gist of the method: as §3
Series [24] addresses Human immunodeficiency virus type 1 reverse transcriptase (Human immunodeficiency virus 1, UniProt Q72547). Put plainly: Inhibition of recombinant HIV1 reverse transcriptase using (DIG)-dUTP and biotin-labeled dNTPs as substrate after 1 hr by ELISA. A general note: An ELISA detects its analyte on a solid surface through an enzyme-linked reagent.
The nature of series [25]: Aqueous solubility of the compound at pH at 7 by HPLC analysis. Type of series: physicochemical. The settings on record: buffer, pH 7. In outline:
as §1

Series [26] can be described thus: Aqueous solubility of the compound at pH at 2 by HPLC analysis. Type of series: physicochemical. Conditions: buffer, pH 2. In outline:
as §1

The nature of series [27]: Aqueous solubility of the compound in FASSIF by HPLC analysis. Conditions: simulated gi fluid. In kind it is physicochemical. The gist of the method: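 Solubility read by HPLC in fasted state simulated intestinal fluid (FaSSIF).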
Series [28] concerns Human immunodeficiency virus 2. Put plainly: Antiviral activity against HIV2 ROD infected in human MT4 cells assessed as reduction in virus-induced cytopathic effect after 5 days by MTT assay. Conditions: Human immunodeficiency virus 2, ISOLATE ROD, MT4, 120 h.
Series [29] is described as follows: Sub-acute toxicity in Kunming mouse assessed as alveolar interstitial thickening at 50 mg/kg/day, po administered for 2 weeks by hematoxylin and eosin staining-based assay. Type of series: organism-based. The settings on record: in vivo, 336 h. In outline: (§4)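 Mice were dosed orally at 50 mg/kg/day for 2 weeks and observed for behavioural abnormalities during treatment. Organs were then examined by hematoxylin–eosin staining.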

Series [30] is described as follows: Sub-acute toxicity in Kunming mouse assessed as alveolar hemorrhage at 50 mg/kg/day, po administered for 2 weeks by hematoxylin and eosin staining-based assay. In kind it is organism-based. Conditions: in vivo, 336 h. The gist of the method:
as §4

Series [31] in a line: Sub-acute toxicity in Kunming mouse assessed as proximal convoluted tubule edema in kidney at 50 mg/kg/day, po administered for 2 weeks by hematoxylin and eosin staining-based assay. In kind it is organism-based. Conditions: in vivo, 336 h. In outline: as §4
A short description of series [32]: Protein binding in rat plasma assessed as recovery rate at 1 uM after 5 hrs by LC/MS analysis. In kind it is ADME, cell-free. The gist of the method: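 Equilibrium dialysis against plasma proteins: human plasma for line 1, Wistar rat plasma for line 2. Reference drug tested at 1 μM. Recovery rate reported alongside percent protein-binding rate.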
Series [33] can be described thus: as §2. Type of series: cell-based. Conditions: MT4 cells.

Converted amounts (≈) assume the structure as drawn.

`Cc1cc(C#N)cc(C)c1Oc1nc(NC2CCN(Cc3ccc(S(C)(=O)=O)cc3)CC2)nc2c1COC2`: the solubility in [1] was less than 1 µg/mL; in series [25], 1.37 µg/mL (≈ 2.57 µM); in series [26] it was 164 µg/mL (≈ 307 µM); in series [27] it was 23.6 µg/mL (≈ 44.2 µM). The EC50 in series [2] was found to be 1.9 nM; in [3], 41.6 nM; in [6], 3.4 nM; in series [7], 2 nM; in series [8], 4.9 nM; in series [9], 7.9 nM. The EC50 was 7.8 nM in series [10], 7.2 nM in series [11] and greater than 27000 nM in series [28]. The CC50 in the series with MT4 was determined as 31300 nM. In addition, the selectivity ratio in series [4] was 15900; in series [5], 752; in series [12], 9050; in series [13], 15200; in series [14] it was 6320; in series [15], 3940. Also, the selectivity ratio turned out to be 3990 in series [16] and 4350 in series [17]. Further, the “Ratio EC50” value in [18] came to 1.8; in series [19], 1; in series [20] it was 2.5; in [21], 4; in series [22] it was 4; in series [23], 3.7. Also, the half-inhibitory concentration (IC50) in [24] was 77 nM.

`Cc1cc(C#N)cc(C)c1Oc1nc(NC2CCN(Cc3ccc(S(N)(=O)=O)cc3)CC2)nc2c1SCC2`: the solubility in series [1] is 2.54 µg/mL (≈ 4.61 µM); in series [25], 8.26 µg/mL (≈ 15 µM); in series [26] it was 192 µg/mL (≈ 349 µM); in [27], 10 µg/mL (≈ 18.2 µM). Further, the EC50 in series [2] was 4.3 nM; in [3], 28.8 nM; in series [6] it was 5.8 nM; in [7], 5.9 nM; in series [8], 8 nM; in series [9] it was 10.1 nM. In addition, the EC50 in [10] was determined as 12.8 nM; in series [11], 13.7 nM; in series [28], 6550 nM. In the series with MT4, the CC50 was found to be 19900 nM. The selectivity ratio was found to be 4580 in series [4]; 692 in series [5]; 2880 in series [12]; 2840 in series [13]; 2070 in series [14]; 1640 in [15]. For the same molecule, the selectivity ratio was determined as 1300 in series [16] and 1220 in [17]. In addition, the “Ratio EC50” value in series [18] was 1.2; in series [19], 1.3; in [20] it was 1.7; in series [21], 2.2; in [22], 2.7; in series [23] it was 2.9. For the same molecule, the concentration for half-maximal inhibition (IC50) in [24] came to 74 nM.

As to `Cc1cc(C#N)cc(C)c1Oc1nc(Nc2ccc(C#N)cc2)nc(N)c1Br` [ETRAVIRINE], the solubility in [1] (read-out: solubility) was less than 1 µg/mL; in series [25] (read-out: solubility), less than 1 µg/mL; in [27], 13.2 µg/mL (≈ 30.3 µM). For the same molecule, the concentration for a half-maximal effect (EC50) was 5.1 nM in series [2]; 45.4 nM in series [3]; 6 nM in series [6]; 14.5 nM in [8]; 9.7 nM in series [10]; 19.7 nM in [11]. Further, the Activity entry in series [29], in series [30] and in [31] was “Toxic” in each case.

In the case of `CC(=O)CC(c1ccccc1)c1c(O)c2ccccc2oc1=O` (configuration not stated) [WARFARIN], in [32], the Drug recovery came out at 107%.

`Cc1cc(C#N)cc(C)c1Oc1nc(NC2CCN(Cc3cccc(C(N)=O)c3)CC2)nc2c1SCCC2`: the EC50 was 5.1 nM in series [2], 1050 nM in series [3] and greater than 5800 nM in series [28]. In addition, in [33], the cytotoxic concentration (CC50) at 120 h was 5800 nM. In addition, the figures for the selectivity ratio in series [4] and in [5] were 1140 and 5.5, respectively.

The solubility is the dissolved amount per volume that the medium holds. In general, EC50 refers to the concentration needed to bring the measured effect to its halfway point. What is called CC50 is the concentration at which the toxic effect on the cells reaches its halfway point. Higher therefore signals lower toxicity to the cells. Usually IC50 stands for the concentration that gives 50% inhibition.

The values above are taken from ChEMBL document CHEMBL4368909, “Identification of Dihydrofuro[3,4- d]pyrimidine Derivatives as Novel HIV-1 Non-Nucleoside Reverse Transcriptase Inhibitors with Promising Antiviral Activities and Desirable Physicochemical Properties” (J Med Chem, 2019).
